Data taken from ChEMBL document CHEMBL1150367, “High specific activity tritium-labeled N-(2-methoxybenzyl)-2,5-dimethoxy-4-iodophenethylamine (INBMeO): a high-affinity 5-HT2A receptor-selective agonist radioligand” (Bioorg Med Chem, 2008).
pKd, pKi: −log10 of the molar value.

Legend:
[1] = molecular target: T1, 5-hydroxytryptamine receptor 2A (Homo sapiens, UniProt P28223); experiment: Binding affinity to human 5HT2A receptor expressed in human A549 cells; type: cell-based; settings: for Bmax: tested as the 3H-labelled form
T1 sequence (P28223 whole entry): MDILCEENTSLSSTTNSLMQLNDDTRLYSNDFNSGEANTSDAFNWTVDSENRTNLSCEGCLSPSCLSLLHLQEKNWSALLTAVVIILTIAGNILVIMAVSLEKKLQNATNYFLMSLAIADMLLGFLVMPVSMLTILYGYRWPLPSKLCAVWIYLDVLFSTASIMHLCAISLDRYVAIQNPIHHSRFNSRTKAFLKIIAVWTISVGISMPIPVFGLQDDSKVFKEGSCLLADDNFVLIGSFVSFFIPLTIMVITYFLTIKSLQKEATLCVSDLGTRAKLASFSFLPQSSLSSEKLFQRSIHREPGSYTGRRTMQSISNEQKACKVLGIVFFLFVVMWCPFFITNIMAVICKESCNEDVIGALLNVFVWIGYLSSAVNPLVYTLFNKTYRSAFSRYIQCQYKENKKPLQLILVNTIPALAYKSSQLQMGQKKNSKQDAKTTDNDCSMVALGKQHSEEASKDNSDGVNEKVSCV
Method in brief: (§1)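 Incubated 60 min at 25 °C in 50 mM Tris, 4 mM MgCl2, pH 7.4, with 1% BSA. Nonspecific defined by 10 μM cinanserin; filtration and scintillation counting.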

[2] = molecular target: T1, 5-hydroxytryptamine receptor 2A; experiment: Binding affinity to human 5HT2A receptor expressed in human HEK293 cells; type: cell-based; settings: for Bmax: tested as the 3H-labelled form; method in brief: as §1
[3] = molecular target: T1, 5-hydroxytryptamine receptor 2A; experiment: Displacement of [3H]INBMeO from human 5HT2A receptor expressed in human A549 cells; type: cell-based
[4] = molecular target: T1, 5-hydroxytryptamine receptor 2A; experiment: Displacement of [3H]ketanserin from human 5HT2A receptor expressed in human A549 cells; type: cell-based
[5] = molecular target: T1, 5-hydroxytryptamine receptor 2A; experiment: Displacement of [3H]INBMeO from human 5HT2A receptor expressed in human HEK293 cells; type: cell-based
[6] = molecular target: T1, 5-hydroxytryptamine receptor 2A; experiment: Displacement of [3H]ketanserin from human 5HT2A receptor expressed in human HEK293 cells; type: cell-based
[7] = molecular target: 5-hydroxytryptamine receptor 2C (Homo sapiens, UniProt P28335); experiment: Binding affinity to 5HT2C receptor
Histamine H1 receptor = Histamine H1 receptor (Homo sapiens, UniProt P35367); experiment: Binding affinity to histamine H1 receptor
[8] = molecular target: Muscarinic acetylcholine receptor M1 (Homo sapiens, UniProt P11229); experiment: Binding affinity to muscarinic M1 receptor
D(2) dopamine receptor = D(2) dopamine receptor (Homo sapiens, UniProt P14416); experiment: Binding affinity to dopamine D2 receptor
[9] = molecular target: Muscarinic acetylcholine receptor M5 (Homo sapiens, UniProt P08912); experiment: Binding affinity to muscarinic M5 receptor
[10] = molecular target: 5-hydroxytryptamine receptor 3A (Homo sapiens, UniProt P46098); experiment: Binding affinity to 5HT3 receptor
[11] = molecular target: 5-hydroxytryptamine receptor 1B (Homo sapiens, UniProt P28222); experiment: Binding affinity to 5HT1B receptor
[12] = molecular target: Sodium-dependent serotonin transporter (Homo sapiens, UniProt P31645); experiment: Binding affinity to serotonin uptake transporter
Sodium-dependent serotonin transporter, sequence (P31645 whole entry): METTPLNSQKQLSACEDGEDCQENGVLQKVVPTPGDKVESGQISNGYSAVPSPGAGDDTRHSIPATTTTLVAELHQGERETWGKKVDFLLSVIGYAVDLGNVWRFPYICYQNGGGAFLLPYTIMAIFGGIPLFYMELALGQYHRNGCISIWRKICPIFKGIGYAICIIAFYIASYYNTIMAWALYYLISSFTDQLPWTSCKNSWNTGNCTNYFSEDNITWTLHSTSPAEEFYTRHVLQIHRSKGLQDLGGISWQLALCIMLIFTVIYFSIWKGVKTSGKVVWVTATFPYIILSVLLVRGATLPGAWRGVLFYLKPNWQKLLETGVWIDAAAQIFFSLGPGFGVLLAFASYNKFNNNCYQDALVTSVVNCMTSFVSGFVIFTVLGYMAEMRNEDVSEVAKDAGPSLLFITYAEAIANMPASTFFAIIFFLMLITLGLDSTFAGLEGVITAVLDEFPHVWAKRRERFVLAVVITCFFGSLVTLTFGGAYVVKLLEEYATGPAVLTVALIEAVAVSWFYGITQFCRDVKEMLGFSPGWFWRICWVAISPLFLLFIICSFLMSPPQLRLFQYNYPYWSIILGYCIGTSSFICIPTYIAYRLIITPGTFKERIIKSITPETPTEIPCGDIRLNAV

[13] = molecular target: Muscarinic acetylcholine receptor M4 (Homo sapiens, UniProt P08173); experiment: Binding affinity to muscarinic M4 receptor
Muscarinic acetylcholine receptor M4, sequence (P08173 whole entry): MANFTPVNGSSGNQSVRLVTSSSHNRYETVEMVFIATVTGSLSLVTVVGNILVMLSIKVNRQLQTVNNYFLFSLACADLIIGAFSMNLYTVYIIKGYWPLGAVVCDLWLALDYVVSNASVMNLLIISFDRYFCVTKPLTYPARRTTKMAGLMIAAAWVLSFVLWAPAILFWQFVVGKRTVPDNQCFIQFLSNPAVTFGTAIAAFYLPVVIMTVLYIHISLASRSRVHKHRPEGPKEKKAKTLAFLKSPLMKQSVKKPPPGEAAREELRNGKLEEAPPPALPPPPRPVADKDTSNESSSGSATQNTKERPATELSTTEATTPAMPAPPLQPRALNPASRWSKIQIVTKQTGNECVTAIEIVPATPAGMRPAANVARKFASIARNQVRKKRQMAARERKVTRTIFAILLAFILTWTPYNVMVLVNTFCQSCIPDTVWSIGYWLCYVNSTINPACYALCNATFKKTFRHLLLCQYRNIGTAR

[14] = molecular target: Alpha-1A adrenergic receptor (Homo sapiens, UniProt P35348); experiment: Binding affinity to alpha 1A adrenergic receptor
Alpha-1A adrenergic receptor, sequence (P35348 whole entry): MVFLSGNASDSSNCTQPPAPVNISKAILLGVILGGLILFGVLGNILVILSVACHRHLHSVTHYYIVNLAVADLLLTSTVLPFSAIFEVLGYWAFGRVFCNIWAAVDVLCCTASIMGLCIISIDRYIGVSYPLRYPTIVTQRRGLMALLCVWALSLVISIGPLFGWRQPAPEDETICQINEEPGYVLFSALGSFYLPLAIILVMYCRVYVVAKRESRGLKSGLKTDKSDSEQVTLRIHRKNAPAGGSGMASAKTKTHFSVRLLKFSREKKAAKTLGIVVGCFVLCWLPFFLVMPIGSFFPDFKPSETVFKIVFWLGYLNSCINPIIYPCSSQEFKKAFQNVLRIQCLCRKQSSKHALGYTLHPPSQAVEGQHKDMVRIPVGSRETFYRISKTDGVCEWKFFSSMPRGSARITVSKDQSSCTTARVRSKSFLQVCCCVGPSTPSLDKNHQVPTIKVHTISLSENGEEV

[15] = molecular target: 5-hydroxytryptamine receptor 2B (Homo sapiens, UniProt P41595); experiment: Binding affinity to 5HT2B receptor
5-hydroxytryptamine receptor 2B, sequence (P41595 whole entry): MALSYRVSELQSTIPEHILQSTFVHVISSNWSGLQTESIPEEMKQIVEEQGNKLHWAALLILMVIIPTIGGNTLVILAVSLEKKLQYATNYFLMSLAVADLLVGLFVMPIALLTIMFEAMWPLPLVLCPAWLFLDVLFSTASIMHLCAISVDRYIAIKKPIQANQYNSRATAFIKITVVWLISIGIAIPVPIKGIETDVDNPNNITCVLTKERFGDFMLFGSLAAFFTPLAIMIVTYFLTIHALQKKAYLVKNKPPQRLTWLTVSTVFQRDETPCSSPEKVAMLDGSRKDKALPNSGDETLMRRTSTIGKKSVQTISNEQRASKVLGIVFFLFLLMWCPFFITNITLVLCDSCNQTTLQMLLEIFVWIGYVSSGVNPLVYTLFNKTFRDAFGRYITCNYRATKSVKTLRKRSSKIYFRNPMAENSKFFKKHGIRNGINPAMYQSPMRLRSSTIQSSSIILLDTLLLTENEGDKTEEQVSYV

Histamine H3 receptor = Histamine H3 receptor (Homo sapiens, UniProt Q9Y5N1); experiment: Binding affinity to histamine H3 receptor
Mu-type opioid receptor = Mu-type opioid receptor (Homo sapiens, UniProt P35372); experiment: Binding affinity to mu opioid receptor
Mu-type opioid receptor, sequence (P35372 whole entry): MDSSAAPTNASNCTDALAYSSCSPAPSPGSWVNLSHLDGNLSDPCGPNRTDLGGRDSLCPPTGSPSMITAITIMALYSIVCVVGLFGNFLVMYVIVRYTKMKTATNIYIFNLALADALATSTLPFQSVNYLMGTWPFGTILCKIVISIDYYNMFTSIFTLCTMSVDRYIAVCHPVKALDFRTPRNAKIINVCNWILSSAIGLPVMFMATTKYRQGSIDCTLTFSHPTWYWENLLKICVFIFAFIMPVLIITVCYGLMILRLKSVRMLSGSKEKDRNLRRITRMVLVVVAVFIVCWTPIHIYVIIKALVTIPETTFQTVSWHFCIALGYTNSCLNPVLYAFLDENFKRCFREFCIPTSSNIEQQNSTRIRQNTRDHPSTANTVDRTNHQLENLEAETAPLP

Histamine H2 receptor = Histamine H2 receptor (Homo sapiens, UniProt P25021); experiment: Binding affinity to histamine H2 receptor
Histamine H2 receptor, sequence (P25021 whole entry): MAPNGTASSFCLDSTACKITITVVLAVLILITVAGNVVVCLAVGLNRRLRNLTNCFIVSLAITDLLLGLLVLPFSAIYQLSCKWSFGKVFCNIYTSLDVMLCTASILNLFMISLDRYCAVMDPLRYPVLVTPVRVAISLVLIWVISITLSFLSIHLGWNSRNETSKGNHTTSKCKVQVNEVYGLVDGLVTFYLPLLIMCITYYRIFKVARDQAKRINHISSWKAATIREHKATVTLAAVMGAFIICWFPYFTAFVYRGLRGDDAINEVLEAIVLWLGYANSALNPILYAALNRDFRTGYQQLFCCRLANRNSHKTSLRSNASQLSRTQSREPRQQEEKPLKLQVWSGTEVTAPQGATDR

[16] = molecular target: 5-hydroxytryptamine receptor 7 (Homo sapiens, UniProt P34969); experiment: Binding affinity to 5HT7 receptor
[17] = molecular target: 5-hydroxytryptamine receptor 6 (Homo sapiens, UniProt P50406); experiment: Binding affinity to 5HT6 receptor
D(1A) dopamine receptor = D(1A) dopamine receptor (Homo sapiens, UniProt P21728); experiment: Binding affinity to dopamine D1 receptor
[18] = molecular target: Delta-type opioid receptor (Homo sapiens, UniProt P41143); experiment: Binding affinity to delta opioid receptor
Delta-type opioid receptor, sequence (P41143 whole entry): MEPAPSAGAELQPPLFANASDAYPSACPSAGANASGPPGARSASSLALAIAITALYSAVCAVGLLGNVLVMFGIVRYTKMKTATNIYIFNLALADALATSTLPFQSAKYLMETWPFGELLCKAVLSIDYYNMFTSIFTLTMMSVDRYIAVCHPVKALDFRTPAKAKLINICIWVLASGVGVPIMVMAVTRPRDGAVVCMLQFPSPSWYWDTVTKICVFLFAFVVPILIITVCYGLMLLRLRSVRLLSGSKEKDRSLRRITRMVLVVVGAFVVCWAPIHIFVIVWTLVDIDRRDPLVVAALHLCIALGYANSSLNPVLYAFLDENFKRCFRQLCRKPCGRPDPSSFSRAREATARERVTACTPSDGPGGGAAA

[19] = molecular target: 5-hydroxytryptamine receptor 5A (Homo sapiens, UniProt P47898); experiment: Binding affinity to 5HT5A receptor
5-hydroxytryptamine receptor 5A, sequence (P47898 whole entry): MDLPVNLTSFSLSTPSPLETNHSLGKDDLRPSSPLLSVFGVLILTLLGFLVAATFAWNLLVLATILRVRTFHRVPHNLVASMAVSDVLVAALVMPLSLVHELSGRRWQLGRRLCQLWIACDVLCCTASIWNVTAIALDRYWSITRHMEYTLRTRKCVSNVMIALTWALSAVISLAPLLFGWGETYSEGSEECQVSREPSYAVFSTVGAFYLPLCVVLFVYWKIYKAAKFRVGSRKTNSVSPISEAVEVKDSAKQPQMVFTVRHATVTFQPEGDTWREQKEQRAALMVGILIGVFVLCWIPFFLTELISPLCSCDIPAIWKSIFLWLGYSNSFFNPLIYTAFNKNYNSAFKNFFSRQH

[20] = molecular target: 5-hydroxytryptamine receptor 1E (Homo sapiens, UniProt P28566); experiment: Binding affinity to 5HT1E receptor
[21] = molecular target: Muscarinic acetylcholine receptor M2 (Homo sapiens, UniProt P08172); experiment: Binding affinity to muscarinic M2 receptor
D(3) dopamine receptor = D(3) dopamine receptor (Homo sapiens, UniProt P35462); experiment: Binding affinity to dopamine D3 receptor
D(3) dopamine receptor, sequence (P35462 whole entry): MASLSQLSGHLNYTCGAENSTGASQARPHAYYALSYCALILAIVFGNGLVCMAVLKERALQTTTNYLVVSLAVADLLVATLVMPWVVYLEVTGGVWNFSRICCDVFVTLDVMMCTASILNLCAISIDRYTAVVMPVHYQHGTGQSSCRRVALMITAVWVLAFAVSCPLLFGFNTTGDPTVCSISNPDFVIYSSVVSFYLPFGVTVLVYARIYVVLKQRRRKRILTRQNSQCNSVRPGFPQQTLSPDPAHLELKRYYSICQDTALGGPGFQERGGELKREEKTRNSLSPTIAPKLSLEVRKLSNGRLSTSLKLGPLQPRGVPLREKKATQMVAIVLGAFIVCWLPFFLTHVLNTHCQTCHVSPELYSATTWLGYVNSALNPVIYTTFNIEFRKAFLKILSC

[22] = molecular target: 5-hydroxytryptamine receptor 1D (Homo sapiens, UniProt P28221); experiment: Binding affinity to 5HT1D receptor
D(1B) dopamine receptor = D(1B) dopamine receptor (Homo sapiens, UniProt P21918); experiment: Binding affinity to dopamine D5 receptor
[23] = molecular target: 5-hydroxytryptamine receptor 1A (Homo sapiens, UniProt P08908); experiment: Binding affinity to 5HT1A receptor
[24] = molecular target: Muscarinic acetylcholine receptor M3 (Homo sapiens, UniProt P20309); experiment: Binding affinity to muscarinic M3 receptor
[25] = molecular target: Sodium-dependent dopamine transporter (Homo sapiens, UniProt Q01959); experiment: Binding affinity to dopamine uptake transporter
[26] = molecular target: Kappa-type opioid receptor (Homo sapiens, UniProt P41145); experiment: Binding affinity to kappa opioid receptor
Kappa-type opioid receptor, sequence (P41145 whole entry): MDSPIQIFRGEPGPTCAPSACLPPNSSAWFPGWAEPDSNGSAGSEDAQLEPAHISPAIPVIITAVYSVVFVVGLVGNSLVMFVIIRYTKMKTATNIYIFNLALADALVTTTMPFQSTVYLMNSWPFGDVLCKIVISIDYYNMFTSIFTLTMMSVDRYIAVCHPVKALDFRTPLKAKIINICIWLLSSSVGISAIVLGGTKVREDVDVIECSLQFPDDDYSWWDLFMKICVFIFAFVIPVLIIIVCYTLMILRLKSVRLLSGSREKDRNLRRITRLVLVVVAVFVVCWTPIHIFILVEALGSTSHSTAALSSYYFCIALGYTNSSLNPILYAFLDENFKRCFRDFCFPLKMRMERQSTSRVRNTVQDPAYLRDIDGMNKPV

Q: For `COc1cc(CCNCc2ccccc2OC)c(OC)cc1I`, which Bmax [1] is on record?
A: 480 fmol/mg

Q: What about the Bmax [2] of the same compound?
A: 2210 fmol/mg

Q: `CN(C)CCCSc1ccccc1NC(=O)/C=C/c1ccccc1` [CINANSERIN] was tested. Which pKi [3] did it give?
A: 7.62

Q: And the pKi [4]?
A: 7.77

Q: And the pKi [5]?
A: 7.66

Q: What about the pKi [6] of the same compound?
A: 7.89

Q: What does the source list for `[3H]C([3H])([3H])Oc1cc(I)c(OC)cc1CCNCc1ccccc1OC([3H])([3H])[3H]`?
A: pKi [7]: 8.70; pKi (Histamine H1 receptor): 6.72; pKi [8]: < 6.30; pKi (D(2) dopamine receptor): < 6.30; pKi [9]: < 6.30; pKi [10]: < 6.30; pKi [11]: < 6.30; pKi [12]: < 6.30; pKi [13]: < 6.30; pKi [14]: < 6.30; pKi [15]: 6.64; pKi (Histamine H3 receptor): < 6.30; pKi (Mu-type opioid receptor): 7.09; pKi (Histamine H2 receptor): < 6.30; pKi [16]: < 6.30; pKi [17]: 7.14; pKd [1]: 10.01; pKi (D(1A) dopamine receptor): < 6.30; pKi [18]: < 6.30; pKi [19]: < 6.30; pKi [20]: < 6.30; pKi [21]: < 6.30; pKd [2]: 9.82; pKi (D(3) dopamine receptor): < 6.30; pKi [22]: < 6.30; pKi (D(1B) dopamine receptor): < 6.30; pKi [23]: < 6.30; pKi [24]: < 6.30; pKi [25]: < 6.30; pKi [26]: 6.54

Q: Which Bmax [1] does the source give for `O=C(c1ccc(F)cc1)C1CCN(CCn2c(=O)[nH]c3ccccc3c2=O)CC1` here?
A: 890 fmol/mg

Q: And the Bmax [2]?
A: 3260 fmol/mg
